Data on four compounds can be found in ChEMBL document CHEMBL1157670, “Total synthesis and cytotoxicity evaluation of all ochratoxin A stereoisomers” (Bioorg Med Chem, 2010).

Type in all cases: functional, cell-based
For assay [1], the system named is HepG2. The experiment in a line: Cytotoxicity against human HepG2 cells assessed as LDH release after 48 hrs by microplate reader method. In short, it runs like this: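 Hep G2 cells in DMEM/10% FCS, seeded 2×10^4/well, switched to serum-free after 48 h at ~80% confluence. After 24 h, compound added at 10 nM–50 µM (1 mM methanol stock) for 48 h. Cells lysed on ice with 1% Triton X-100 Tris buffer. Lysate and medium LDH read kinetically as NADH loss ([…], 10 mM pyruvate, HEPES pH 7.0) at 340 nm over 60 min at 37 °C. Released vs total LDH normalized to positive and negative controls. n = 9.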
For orientation: LDH leaks from cells whose membrane has failed.

Assay [2] deals with HepG2. The experiment in a line: Cytotoxicity against human HepG2 cells after 48 hrs by WST8 assay. To be noted: for IC50: HepG2, 48 h. In short, it runs like this:
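Hep G2 cells grown in DMEM + 10% FCS (37 °C, 8.5% CO2), seeded 4×10^3/well for 48 h, then 24 h serum-free at ~80% confluence. Compound from 1 mM methanol stock, 10 nM–50 µM, 48 h, serum-free; solvent controls. Then WST-8 for 1 h at 37 °C, absorbance 450 nm, normalized to untreated control. Triplicate, three independent passages (n = 9).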
For orientation: Tetrazolium dyes change colour on reduction, which living cells bring about.

For assay [3], the system named is HepG2. As to the kind of experiment: Induction of apoptosis in human HepG2 cells assessed as caspase 3 activation after 24 hrs by fluorescence assay. Conditions: HepG2, 24 h. The method in brief: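 Hep G2 cells seeded 2×10^4/well and made serum-free as for the other assays. Compound given at 10 nM–50 µM (1 mM methanol stock) for 24 h. Lysed on ice in 0.1% Triton X-100 buffer, pH 7.5, then centrifuged. Supernatant incubated 1 h at 37 °C with 8 µM DEVD-AFC in PIPES/CHAPS/DTT buffer. AFC fluorescence (ex 400/em 505 nm) quantified against an AFC standard and normalized to BCA protein. n = 9.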

As usually defined, the IC50 is the midpoint of a concentration-inhibition curve. The EC50 is the concentration at which the effect is half-maximal. Consider `C[C@H]1Cc2c(Cl)cc(C(=O)N[C@@H](Cc3ccccc3)C(=O)O)c(O)c2C(=O)O1` [3S14S-OCHRATOXIN A], for which the Activity entry with HepG2 [1] and in the assay on HepG2 [2] was “Dose-dependent effect” each time. In the assay on HepG2 [2], this compound showed a 50% inhibitory concentration (IC50) of 400 nM. In addition, the EC50 in the assay on HepG2 [3] was 80 nM.
For the compound `C[C@H]1Cc2c(Cl)cc(C(=O)N[C@H](Cc3ccccc3)C(=O)O)c(O)c2C(=O)O1` [3S14R-OCHRATOXIN A], the Activity result in the assay on HepG2 [1] and in the assay on HepG2 [2] was “Dose-dependent effect” in each case. In the assay with HepG2 [2], this compound registered a 50% inhibitory concentration (IC50) of 5000 nM. In the assay on HepG2 [3], the EC50 is 3800 nM.
As for `C[C@@H]1Cc2c(Cl)cc(C(=O)N[C@H](Cc3ccccc3)C(=O)O)c(O)c2C(=O)O1` [3R14R-OCHRATOXIN A], the Activity result with HepG2 [1] and with HepG2 [2] was “Dose-dependent effect” throughout. This compound also had an IC50 in the assay with HepG2 [2] of 3200 nM. In the assay with HepG2 [3], the EC50 is above 10000 nM.
For the compound `C[C@@H]1Cc2c(Cl)cc(C(=O)N[C@@H](Cc3ccccc3)C(=O)O)c(O)c2C(=O)O1` [3R14S-OCHRATOXIN A], the Activity entry in the assay on HepG2 [1] is “Dose-dependent effect”. Moreover, in the assay with HepG2 [2], the Activity result is “Dose-dependent effect” and the IC50 was found to be 300 nM. Also, the EC50 in the assay on HepG2 [3] was 60 nM.
